Measured values: ChEMBL document CHEMBL1255259, “Phosphorothioate-modified oligodeoxynucleotides inhibit human cytomegalovirus replication by blocking virus entry” (Antimicrob Agents Chemother, 2008)
Activity calls are given as the source filed them. The rule behind the calls is not given here.

How the values were obtained:
unidentified adenovirus = assay: Antimicrobial activity against unidentified adenovirus infected in compound pretreated HELF assessed as inhibition of viral replication; type: functional, organism-based
In short: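 HELF pretreated 1 h with ODN (0.1 or 1 μM), infected with an adenovirus clinical isolate (MOI 1); ODN kept after 2 h adsorption. Harvest at 4 days p.i., sonication, plaque titration on HELF. Means ± SD, three experiments.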

Human betaherpesvirus 5 [1] = assay: Antimicrobial activity against Human cytomegalovirus AD169 infected in HELF assessed as inhibition of viral replication at 0.1 uM measured after 6 days post-infection; type: functional, organism-based
Human betaherpesvirus 5 [2] = assay: Antimicrobial activity against Human cytomegalovirus AD169 infected in compound pretreated HELF measured as immediate early 2 mRNA level by RT-PCR; type: functional, organism-based
[3] = Cytotoxicity against HELF assessed as cell viability by MTT assay after 6 days at <=10 uM; type: cell-based; conditions: human, 144 h
In short: (§1)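 HELF exposed to rising ODN concentrations (up to 10 μM) for 6 days; viable cells measured by MTT. CC50 taken as concentration that cuts viability to 50%.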

Human betaherpesvirus 5 [4] = assay: Antimicrobial activity against Human cytomegalovirus AD169 infected in compound pretreated HELF measured as immediate early 1 mRNA level by RT-PCR; type: functional, organism-based
Human betaherpesvirus 5 [5] = assay: Antimicrobial activity against Human cytomegalovirus AD169 infected in 0.1 uM compound pretreated HELF assessed as inhibition of viral replication measured after 6 days post-infection; type: functional, organism-based
In short: (§2)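 HELF pretreated with ODN 1 h before infection with HCMV AD169 (MOI 1); ODN kept in medium after 2 h adsorption at 37°C. At 6 days p.i., cells plus supernatants sonicated and titrated by plaque assay on HELF; plaques counted microscopically, expressed as PFU/ml (log10) or % of control. IC50/IC90 by linear regression; duplicate wells, three independent experiments, means ± SD.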

[6] = Cytotoxicity against HELF assessed as cell viability after 6 days by MTT assay; type: cell-based; conditions: human, HELF cells; in short: as §1
Human alphaherpesvirus 1 [7] = assay: Antimicrobial activity against Human herpesvirus 1 infected in compound pretreated HELF assessed as inhibition of viral replication at 1 uM; type: functional, organism-based
In short: (§3)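 HELF pretreated with ODN (0.1 or 1 μM) 1 h before infection with a clinical HSV-1 isolate at MOI 0.1; ODN kept in medium after 2 h adsorption. Harvest at 48 h p.i., sonication, plaque titration on Vero cells. Means ± SD of three independent experiments.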

Human betaherpesvirus 5 [8] = assay: Antimicrobial activity against 0.1 uM compound pretreated Human cytomegalovirus AD169 infected in HELF assessed as reduction in viral titer 37 degC; type: functional, organism-based
In short: (§4)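 HCMV AD169 (10^4 PFU) incubated with ODN at 0.1 μM at 4 or 37°C for various times; samples then diluted to bring ODN below an antivirally active level; residual infectivity titrated by plaque assay on HELF. Means ± SD of three independent experiments.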

Human betaherpesvirus 5 [9] = assay: Antimicrobial activity against 0.1 uM compound pretreated Human cytomegalovirus AD169 infected in HELF assessed as reduction in viral titer at 4 degC; type: functional, organism-based; in short: as §4
Human alphaherpesvirus 1 [10] = assay: Antimicrobial activity against Human herpesvirus 1 infected in compound pretreated HELF assessed as inhibition of viral replication at 0.1 uM; type: functional, organism-based; in short: as §3
[11] = test system: Vesicular stomatitis Indiana virus; assay: Antimicrobial activity against Vesicular stomatitis Indiana virus infected in compound pretreated HELF assessed as inhibition of viral replication; type: functional, organism-based
In short: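 HELFs exposed to ODN (0.1 or 1 μM) for 1 h, then infected with VSV serotype Indiana at MOI 1 (2 h adsorption, 37°C). ODN kept in the medium until 48 h p.i. Cells and supernatants were pooled, sonicated and titrated by plaque assay on HELFs. Data are means ± standard deviations of three independent experiments, duplicate wells.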

Human betaherpesvirus 5 [12] = assay: Antimicrobial activity against Human cytomegalovirus AD169 infected in HELF assessed as inhibition of viral replication at 1 uM measured after 6 days post-infection; type: functional, organism-based
Human betaherpesvirus 5 [13] = assay: Antimicrobial activity against Human cytomegalovirus AD169 infected in compound pretreated HELF assessed as inhibition of viral replication measured after 6 days post-infection; type: functional, organism-based; conditions: Human betaherpesvirus 5, AD169, HELF; in short: as §2
Human betaherpesvirus 5 [14] = assay: Antimicrobial activity against Human cytomegalovirus AD169 infected in 1 uM compound pretreated HELF assessed as inhibition of viral replication measured after 6 days post-infection; type: functional, organism-based; in short: as §2

Question: With `Cc1cn([C@H]2C[C@H](OP(O)(O)=S)[C@@H](COP(O)(=S)O[C@H]3C[C@H](n4cc(C)c(=O)[nH]c4=O)O[C@@H]3COP(O)(=S)O[C@H]3C[C@H](n4cc(C)c(=O)[nH]c4=O)O[C@@H]3COP(O)(=S)O[C@H]3C[C@H](n4cc(C)c(=O)[nH]c4=O)O[C@@H]3COP(O)(=S)O[C@H]3[C@@H](O)[C@H](n4cnc5c(=O)[nH]c(N)nc54)O[C@@H]3COP(O)(=S)O[C@H]3[C@@H](O)[C@H](n4ccc(N)nc4=O)O[C@@H]3COP(O)(=S)O[C@H]3C[C@H](n4cc(C)c(=O)[nH]c4=O)O[C@@H]3COP(O)(=S)O[C@H]3[C@@H](O)[C@H](n4cnc5c(=O)[nH]c(N)nc54)O[C@@H]3COP(O)(=S)O[C@H]3[C@@H](O)[C@H](n4cnc5c(=O)[nH]c(N)nc54)O[C@@H]3COP(O)(=S)O[C@H]3[C@@H](O)[C@H](n4ccc(N)nc4=O)O[C@@H]3COP(O)(=S)O[C@H]3C[C@H](n4cc(C)c(=O)[nH]c4=O)O[C@@H]3COP(O)(=S)O[C@H]3C[C@H](n4cc(C)c(=O)[nH]c4=O)O[C@@H]3COP(O)(=S)O[C@H]3C[C@H](n4cc(C)c(=O)[nH]c4=O)O[C@@H]3COP(O)(=S)O[C@H]3C[C@H](n4cc(C)c(=O)[nH]c4=O)O[C@@H]3COP(O)(=S)O[C@H]3C[C@H](n4cc(C)c(=O)[nH]c4=O)O[C@@H]3COP(O)(=S)O[C@H]3[C@@H](O)[C@H](n4cnc5c(=O)[nH]c(N)nc54)O[C@@H]3COP(O)(=S)O[C@H]3[C@@H](O)[C@H](n4ccc(N)nc4=O)O[C@@H]3COP(O)(=S)O[C@H]3C[C@H](n4cc(C)c(=O)[nH]c4=O)O[C@@H]3COP(O)(=S)O[C@H]3[C@@H](O)[C@H](n4cnc5c(=O)[nH]c(N)nc54)O[C@@H]3COP(O)(=S)O[C@H]3[C@@H](O)[C@H](n4ccc(N)nc4=O)O[C@@H]3COP(O)(=S)O[C@H]3C[C@H](n4cc(C)c(=O)[nH]c4=O)O[C@@H]3CO)O2)c(=O)[nH]c1=O` (stereo partly specified) as the compound, how does the inhibition (unidentified adenovirus) read?
Answer: inactive

Question: And the inhibition (Human betaherpesvirus 5 [1])?
Answer: inactive

Question: What about the inhibition (Human betaherpesvirus 5 [2]) of the same compound?
Answer: Active

Question: What about the Activity [3] of the same compound?
Answer: Non-toxic

Question: What about the inhibition (Human betaherpesvirus 5 [4]) of the same compound?
Answer: Active

Question: What about the inhibition (Human betaherpesvirus 5 [5]) of the same compound?
Answer: Active

Question: And the CC50 at 144 h [6]?
Answer: > 10000 nM

Question: What about the inhibition (Human alphaherpesvirus 1 [7]) of the same compound?
Answer: inactive

Question: What about the inhibition (Human betaherpesvirus 5 [8]) of the same compound?
Answer: inactive

Question: And the inhibition (Human betaherpesvirus 5 [9])?
Answer: inactive

Question: And the inhibition (Human alphaherpesvirus 1 [10])?
Answer: inactive

Question: What about the inhibition [11] of the same compound?
Answer: inactive

Question: What about the inhibition (Human betaherpesvirus 5 [12]) of the same compound?
Answer: inactive

Question: What about the IC50 (Human betaherpesvirus 5 [13]) of the same compound?
Answer: 25 nM

Question: What about the IC90 (Human betaherpesvirus 5 [13]) of the same compound?
Answer: 65 nM

Question: What about the inhibition (Human betaherpesvirus 5 [14]) of the same compound?
Answer: Active
